Reference: ChEMBL document CHEMBL1124281, “A new series of ellipticine derivatives (1-(alkylamino)-9-methoxyellipticine). Synthesis, DNA binding, and biological properties” (J Med Chem, 1988)

Assays:
Mus musculus [1] = experiment: In vivo antitumor effect, expressed as the lethal dose (LD100), administered by intraperitoneal route; format: ADME, organism-based; details: ip
Mus musculus [2] = experiment: Increase in life of span over controls, 10e5 L1210 cells per mouse of 20 g, by ip route LD0/10 at a conc of LD0/2(N); format: functional
Procedure, shortened: (§1)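 Random DBA/2 female mice of 20 g were inoculated ip with 10^5 L1210 leukemia cells. A single ip dose in 200 μL water was given 24 h later, at LD0/10, LD0/5 or LD0/2, with 10 mice per dose and 20 controls. Deaths were counted daily at the same hour. ILS was taken from treated versus control median survival time, and cured mice were counted.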

NIH3T3 = experiment: In vitro cytotoxicity by growth inhibition in NIH3T3 cells; format: functional; details: Mus musculus, read-out: ID50 (the source's name)
Procedure, shortened: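 NIH-3T3 mouse fibroblasts in DMEM, 5% fetal calf serum, 37 °C, 6% CO2, seeded at 7.5×10^3 cells/cm²; drug added 24 h later and growth followed for three days. Trypsinized cells counted electronically; ID50 taken as 50% growth inhibition vs controls, from regression against log dose.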

Mus musculus [3] = experiment: In vivo antitumor effect, expressed as the highest nonlethal dose (LD0), administered by intraperitoneal route; format: ADME, organism-based; details: ip
Mus musculus [4] = experiment: Increase in life of span over controls, 10e5 L1210 cells per mouse of 20 g, by ip route LD0/10 at a conc of LD0/5(N); format: functional; procedure, shortened: as §1
Nucleic Acid [5] = experiment: Maximum number of sites; format: nucleic-acid assay; details: Bos taurus
Procedure, shortened: (§2)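 Calf thymus DNA binding by direct fluorescence titration (excitation 310 nm, emission 540 nm) in 10 mM acetate buffer, 100 mM NaCl, pH 5.2, 20 °C. Scatchard plots gave apparent association constant Kapp and apparent binding sites per nucleotide r_app. Drug stocks 5×10^-3 M in 50% DMSO/water, diluted in buffer.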

Mus musculus [6] = experiment: Increase in life of span over controls, 10e5 L1210 cells per mouse of 20 g, by ip route LD0/10 ata conc of LD0/10(N); format: functional; design: unit not given here; procedure, shortened: as §1
L1210 = experiment: In vitro cytotoxicity by growth inhibition in L1210 cells; format: functional; details: Mus musculus, read-out: ID50 (the source's name)
Procedure, shortened: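 L1210 leukemia suspension cultures in RPMI with fetal calf serum, 37 °C, 6% CO2; 10^4 cells/mL exponential phase exposed in duplicate to drug at final 10^-5–10^-8 M for 48 h. Cells counted electronically, viability by trypan blue exclusion; ID50 (50% growth inhibition vs untreated controls) from regression of % inhibition against log dose.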

Nucleic Acid [7] = experiment: Apparent binding constant (Kapp) to DNA, by direct fluorimetric titration, at pH 5; 10e-6; format: nucleic-acid assay; details: Bos taurus; procedure, shortened: as §2
Mus musculus [8] = experiment: Increase in life of span over controls, 10e5 L1210 cells per mouse of 20 g, by ip route LD0/10 ata conc of LD0/2(N); format: functional; procedure, shortened: as §1
Mus musculus [9] = experiment: Increase in life of span over controls, 10e5 L1210 cells per mouse of 20 g, by ip route LD0/10 ata conc of LD0/5(N); format: functional; procedure, shortened: as §1

Compound | LD100 (Mus musculus [1]) [mg/kg] | ILS (Mus musculus [2]) | IC50 (NIH3T3) [nM] | LD0 (Mus musculus [3]) [mg/kg] | ILS (Mus musculus [4]) | rapp (Nucleic Acid [5]) | ILS (Mus musculus [6]) | IC50 (L1210) [nM] | K app (Nucleic Acid [7]) [M⁻¹] | ILS (Mus musculus [8]) | ILS (Mus musculus [9])
CCNc1nccc2c(C)c3[nH]c4ccc(OC)cc4c3c(C)c12 | 90 | 42 | 300 | 70 | 13 | 0.2 | 2 | 50 | 2.15e+06 | – | –
COc1ccc2[nH]c3c(C)c4ccnc(N)c4c(C)c3c2c1 | 70 | – | – | 60 | – | 0.2 | 21 | 100 | 1e+06 | 93 | 39
COc1ccc2[nH]c3c(C)c4ccnc(NCCC(C)C)c4c(C)c3c2c1 | 350 | – | 500 | 300 | – | 0.2 | 10 | 800 | 3.75e+06 | – | 5
CCCNc1nccc2c(C)c3[nH]c4ccc(OC)cc4c3c(C)c12 | 200 | – | 300 | 100 | – | 0.2 | 0 | 100 | 2e+06 | – | 2
COc1ccc2[nH]c3c(C)c4ccnc(NCC(C)C)c4c(C)c3c2c1 | – | – | 300 | > 200 | – | 0.17 | – | 90 | 2.35e+06 | – | –
